Results published in ChEMBL document CHEMBL4350958, “Rational Design of Short Peptide Variants by Using Kunitzin-RE, an Amphibian-Derived Bioactivity Peptide, for Acquired Potent Broad-Spectrum Antimicrobial and Improved Therapeutic Potential of Commensalism Coinfection of Pathogens” (J Med Chem, 2019).
Active and inactive are the calls of the source. No cut-off for these calls is given here.

How the values were obtained:
[1] = system: Candida albicans; experiment: Antifungal activity against Candida albicans cgmcc2.2086 infected in C57BL/6 mouse model of keratitis assessed as reduction in clinical score at 1 to 5 mg/ml administered as topical eye drop every 5 mins for first 4 hrs and every 30 mins for next 7 hrs measured post-last dose; type: functional, organism-based
[2] = system: Staphylococcus aureus; experiment: Induction of morphological changes in Staphylococcus aureus ATCC 29213 assessed as membrane blebbing at MBD measured after 1 hr by atomic force microscopic analysis; type: functional, organism-based
[3] = system: Escherichia coli; experiment: Bactericidal activity against Escherichia coli ATCC 25922 assessed as reduction in bacterial growth at MBC measured within 30 mins by time-kill assay relative to control; type: functional; parameters: scale not given: the % may be the effect or the level left
Summary of the method: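 Time-kill assay. Cells at a final 0.5–1 × 10^5 CFU mL−1 were exposed to peptide at 1×MBC. Aliquots were removed at different times to calculate the survival rate against an untreated control. Mean of three independent experiments, each with three technical replicates.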

[4] = system: Escherichia coli; experiment: Induction of outer membrane permeabilization in Escherichia coli ATCC 25922 at 4 uM by NPN-dye based assay relative to control
Summary of the method: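 Mid-log E. coli ATCC 25922 (OD600 0.2) incubated 30 min with NPN (10 μM) in 5 mM HEPES pH 7.4 with 5 mM glucose, then mixed 1:1 with peptide (1–64 μM). Fluorescence (ex 350/em 420 nm) recorded until it plateaued. Percent NPN uptake calculated relative to no peptide and to 10 μg/mL polymyxin B. Three independent experiments, triplicates.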

## H-AARIILRWRFR-NH2
[1]
  Activity: Active
[2]
  Activity: Active
[3]
  Activity: 99.99%
[4]
  Activity: >=50 - 51%
